Calls of active or inactive are those of the source. No cut-off for these calls is given here.
What was measured:
Cytochrome P450 26A1 = molecular target: T1, Cytochrome P450 26A1 (Homo sapiens, UniProt O43174); test: Inhibition of CYP26A1 in human MCF7 cells
T1 sequence (O43174 whole entry): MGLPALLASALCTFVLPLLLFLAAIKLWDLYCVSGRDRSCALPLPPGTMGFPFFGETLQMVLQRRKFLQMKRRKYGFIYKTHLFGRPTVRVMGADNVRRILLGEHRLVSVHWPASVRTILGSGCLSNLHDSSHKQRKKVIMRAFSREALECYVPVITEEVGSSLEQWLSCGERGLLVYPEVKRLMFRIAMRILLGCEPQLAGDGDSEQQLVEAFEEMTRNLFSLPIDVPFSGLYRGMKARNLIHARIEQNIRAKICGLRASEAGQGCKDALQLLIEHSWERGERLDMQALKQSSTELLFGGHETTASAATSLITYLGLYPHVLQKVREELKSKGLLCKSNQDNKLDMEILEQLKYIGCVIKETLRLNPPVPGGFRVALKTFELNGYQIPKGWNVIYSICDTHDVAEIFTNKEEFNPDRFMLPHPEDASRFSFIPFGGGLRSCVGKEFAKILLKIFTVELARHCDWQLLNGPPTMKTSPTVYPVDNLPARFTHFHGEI

SH-SY5Y [1] = test: Increase in all-trans retinoic acid-induced CYP26B1 mRNA expression in human SH-SY5Y cells at 0.01 to 10 uM after 24 hrs relative to all-trans retinoic acid; assay type: functional; conditions: in the assay text read “0.1 to 10 uM” for “0.01 to 10 uM”
Method in brief: (§1)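 SH-SY5Y neuroblastoma cells were grown at 37 °C in RPMI 1640 with 10% foetal calf serum and 2 mM L-glutamine under 5% CO2. Inhibitor was given alone or with atRA (DMSO vehicle) for 24 h. Total RNA was reverse transcribed and CYP26B1 was measured by TaqMan real-time PCR, normalised to β-actin. Results are fold change versus atRA-only cells by the comparative Ct method, mean ± S.E.M., n ≥ 3.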

SH-SY5Y [2] = test: Increase of CYP26B1 mRNA expression in human SH-SY5Y cells; assay type: functional, cell-based; method in brief: as §1
SH-SY5Y [3] = test: Increase in all-trans retinoic acid-induced CYP26B1 mRNA expression in human SH-SY5Y cells at 10 uM relative to R116010; assay type: functional, cell-based
SH-SY5Y [4] = test: Increase of all-trans retinoic acid-induced CYP26B1 mRNA expression in human SH-SY5Y cells at 1 uM after 24 hrs relative to all-trans retinoic acid; assay type: functional; method in brief: as §1
T47D = test: Inhibition of all-trans retinoic acid metabolism in human T47D cells; assay type: functional, cell-based

| Structure (SMILES) | IC50 (Cytochrome P450 26A1) [µM] | also measured |
| --- | --- | --- |
| CC(c1ccc(Nc2ccccc2)cc1)n1ccnc1 (stereo unspecified) | 35 |  |
| CC(c1ccc(Nc2ccc3ccccc3c2)cc1)n1ccnc1 (stereo unspecified) | 15 |  |
| c1ccc(C(c2ccc(Nc3nc4ccccc4[nH]3)cc2)n2ccnc2)cc1 (stereo unspecified) | 2.5 |  |
| c1ccc(C(c2ccc(Nc3ccc4ccccc4c3)cc2)n2ccnc2)cc1 (stereo unspecified) | 0.5 | Activity (SH-SY5Y [3]): Active; Activity (SH-SY5Y [2]): inactive |
| c1ccc(C(c2ccc(Nc3ccc4c(c3)CCC4)cc2)n2ccnc2)cc1 (stereo unspecified) | 1 |  |
| c1ccc(Nc2ccc(C(c3ccccc3)n3cncn3)cc2)cc1 (stereo unspecified) | 5 | Activity (SH-SY5Y [4]): inactive |
| C[C@H]([C@@H](c1ccc(Nc2nc3ccccc3s2)cc1)n1ccnc1)N(C)C |  | IC50 (T47D): 0.0087 µM; fold change (FC) (SH-SY5Y [4]): 5 |
| c1ccc(C(c2ccc(Nc3nc4ccccc4o3)cc2)n2ccnc2)cc1 (stereo unspecified) | 0.9 | fold change (FC) (SH-SY5Y [1]): 4; Activity (SH-SY5Y [2]): inactive |

Further lines, with some results ahead:

| IC50 (Cytochrome P450 26A1) [µM] | Structure (SMILES) | also measured |
| --- | --- | --- |
| 1.5 | c1ccc(C(c2ccc(Nc3nc4ccccc4s3)cc2)n2ccnc2)cc1 (stereo unspecified) | fold change (FC) (SH-SY5Y [1]): 2; Activity (SH-SY5Y [2]): inactive |
| 5 | c1ccc(Nc2ccc(C(c3ccccc3)n3ccnc3)cc2)cc1 (stereo unspecified) |  |
| > 50 | CC(c1ccc(Nc2ccccc2)cc1)n1cncn1 (stereo unspecified) |  |
| 7 | c1ccc(-c2ccc(C(c3cc4ccccc4o3)n3cncn3)cc2)cc1 (stereo unspecified) |  |
| 4.5 | CCc1ccc(C(c2cc3ccccc3o2)n2cncn2)cc1 (stereo unspecified) |  |

Reference: ChEMBL document CHEMBL1140061, “Novel azolyl-(phenylmethyl)]aryl/heteroarylamines: potent CYP26 inhibitors and enhancers of all-trans retinoic acid activity in neuroblastoma cells” (Bioorg Med Chem, 2008)
